Measured values as given in ChEMBL document CHEMBL3608292, “Synthesis and biological evaluation of novel myrtucommulones and structural analogues that target mPGES-1 and 5-lipoxygenase” (Eur J Med Chem, 2015).

Tests used:
[1] = target: T1, Prostaglandin E synthase (Homo sapiens, UniProt O14684); test: Inhibition of mPGES-1 in microsomal membranes isolated from interleukin-1beta-stimulated human A549 cells using PGH2 as substrate assessed as PGE2 formation preincubated for 15 mins followed by substrate addition measured after 1 min by RP-HPLC analysis; format: cell membranes
T1 sequence (O14684 whole entry): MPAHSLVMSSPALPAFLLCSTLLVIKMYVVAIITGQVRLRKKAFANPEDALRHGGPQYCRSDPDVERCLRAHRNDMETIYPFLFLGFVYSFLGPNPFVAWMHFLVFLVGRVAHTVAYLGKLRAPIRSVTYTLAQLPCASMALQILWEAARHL
Procedure, shortened: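 A549 cells kept 16 h in DMEM with 2% FCS, then 1 ng/ml IL-1β for 72 h. Cells homogenized and sonicated, microsomes obtained by centrifugation at 10,000 × g then 174,000 × g. Microsomes in 0.1 M potassium phosphate pH 7.4 with 2.5 mM glutathione, preincubated 15 min with compound or 0.3% DMSO. 20 µM PGH₂ (final) for 1 min at 4 °C. Stopped with FeCl₂/citric acid containing 11β-PGE₂, solid-phase extraction, RP-HPLC with UV at 195 nm.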

[2] = target: T2, Polyunsaturated fatty acid 5-lipoxygenase (Homo sapiens, UniProt P09917); test: Inhibition of recombinant human 5-LO expressed in Escherichia coli BL21 using arachidonic acid as substrate assessed as formation of all-trans isomer of LTB4, 5-H(P)ETE preincubated for 5 to 10 mins followed by substrate addition measured after 10 mins by HPLC analysis
T2 sequence (P09917 whole entry): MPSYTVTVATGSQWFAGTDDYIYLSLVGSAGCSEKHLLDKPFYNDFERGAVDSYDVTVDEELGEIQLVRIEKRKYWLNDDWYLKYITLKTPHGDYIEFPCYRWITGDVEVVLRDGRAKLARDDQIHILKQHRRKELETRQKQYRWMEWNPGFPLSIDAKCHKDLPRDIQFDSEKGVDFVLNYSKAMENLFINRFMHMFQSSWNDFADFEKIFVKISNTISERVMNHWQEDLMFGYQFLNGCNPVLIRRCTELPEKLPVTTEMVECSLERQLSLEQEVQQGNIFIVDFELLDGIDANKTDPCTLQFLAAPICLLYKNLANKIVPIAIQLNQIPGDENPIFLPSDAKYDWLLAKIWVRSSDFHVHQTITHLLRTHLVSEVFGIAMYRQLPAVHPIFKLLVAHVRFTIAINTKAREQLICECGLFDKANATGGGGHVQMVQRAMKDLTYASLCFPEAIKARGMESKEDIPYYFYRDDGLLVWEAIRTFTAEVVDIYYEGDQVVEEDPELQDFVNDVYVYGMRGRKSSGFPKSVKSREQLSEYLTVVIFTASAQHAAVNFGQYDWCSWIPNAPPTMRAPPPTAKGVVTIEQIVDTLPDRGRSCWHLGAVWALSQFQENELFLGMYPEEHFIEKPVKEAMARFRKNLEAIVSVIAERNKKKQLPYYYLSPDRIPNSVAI

[3] = target: T2, Polyunsaturated fatty acid 5-lipoxygenase; test: Inhibition of 5-LO in ionophore A23187-stimulated human PMNL using arachidonic acid as substrate assessed as formation of LTB4, 5(S),12(S)-DiHETE, 5-H(p)ETE preincubated for 15 mins followed by substrate and ionophore addition measured after 10 mins by HPLC analysis
[4] = test system: Jurkat; test: Cytotoxicity against human Jurkat cells assessed as induction of cell death after 48 hrs by MTT assay; format: functional, cell-based
Procedure, shortened: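 Jurkat T cells grown in RPMI 1640 with 10% heat-inactivated FCS, 10 mM HEPES, penicillin/streptomycin at 37 °C, 5% CO₂. Seeded at 2 × 10⁴ per well. Compounds or 0.3% DMSO vehicle added for 48 h. MTT then added until blue staining, cells lysed overnight in 10% SDS/20 mM HCl, absorbance read at 570 nm. Three to four independent experiments.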

[5] = target: Prostaglandin G/H synthase 1 (Homo sapiens, UniProt P23219); test: Inhibition of COX-1 in human platelet using arachidonic acid as substrate assessed as formation of 12-HHT preincubated for 10 mins followed by substrate addition measured after 5 mins by HPLC analysis
[6] = target: T2, Polyunsaturated fatty acid 5-lipoxygenase; test: Inhibition of 5-LO in human PMNL using arachidonic acid as substrate preincubated for 10 mins followed by substrate addition measured after 10 mins by HPLC analysis
[7] = target: T2, Polyunsaturated fatty acid 5-lipoxygenase; test: Inhibition of recombinant human 5-LO expressed in Escherichia coli BL21 using arachidonic acid as substrate assessed as formation of LTB4, 5(S),12(S)-DiHETE, 5-H(p)ETE preincubated for 5 to 10 mins followed by substrate addition measured after 10 mins by HPLC

Prostaglandin G/H synthase 1, sequence (P23219 whole entry): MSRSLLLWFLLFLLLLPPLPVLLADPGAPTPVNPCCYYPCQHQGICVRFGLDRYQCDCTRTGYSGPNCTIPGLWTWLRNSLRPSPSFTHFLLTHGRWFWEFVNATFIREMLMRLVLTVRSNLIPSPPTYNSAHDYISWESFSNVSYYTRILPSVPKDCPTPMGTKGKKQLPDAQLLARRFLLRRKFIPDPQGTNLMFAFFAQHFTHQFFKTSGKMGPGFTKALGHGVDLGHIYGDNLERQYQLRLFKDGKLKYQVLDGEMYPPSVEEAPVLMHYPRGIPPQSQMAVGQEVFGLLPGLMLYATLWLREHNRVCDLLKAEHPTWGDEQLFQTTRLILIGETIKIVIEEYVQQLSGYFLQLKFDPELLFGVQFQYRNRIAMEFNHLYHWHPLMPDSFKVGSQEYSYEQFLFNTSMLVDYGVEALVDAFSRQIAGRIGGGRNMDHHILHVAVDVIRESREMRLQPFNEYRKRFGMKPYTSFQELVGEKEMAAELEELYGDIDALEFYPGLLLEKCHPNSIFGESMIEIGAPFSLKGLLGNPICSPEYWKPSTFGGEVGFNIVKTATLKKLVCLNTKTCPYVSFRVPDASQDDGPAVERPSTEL

IC50 [1]: 1000 nM
IC50 [2]: 15 µM
IC50 [3]: 3.2 µM
IC50 [5]: 17 µM
IC50 [6]: 1800 nM
IC50 [7]: 5 µM
Structure (SMILES): CC(C)C(=O)c1c(O)c([C@H](C2=C(O)C(C)(C)C(=O)C(C)(C)C2=O)C(C)C)c(O)c([C@H](C2=C(O)C(C)(C)C(=O)C(C)(C)C2=O)C(C)C)c1O [MYRTUCOMMULONE A]
EC50 [4]: 2400 nM
